Experimental data as given in ChEMBL document CHEMBL4052828, “Discovery of 4-((7H-Pyrrolo[2,3-d]pyrimidin-4-yl)amino)-N-(4-((4-methylpiperazin-1-yl)methyl)phenyl)-1H-pyrazole-3-carboxamide (FN-1501), an FLT3- and CDK-Kinase Inhibitor with Potentially High Efficiency against Acute Myelocytic Leukemia” (J Med Chem, 2018).
Values belong to the compound of their own block, whether it stands above or below them.

How the values were obtained:
[1] = Intrinsic clearance in dog liver microsomes by LC-MS/MS analysis; assay type: ADME, Canis lupus familiaris, microsome; settings: read-out: CLH
[2] = Terminal half life in cynomolgus monkey liver microsomes by LC-MS/MS analysis; assay type: ADME, Macaca fascicularis, microsome; settings: read-out: beta t1/2 (converted)
Summary of the method: (§1)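 Metabolic stability measured by incubating compound in human, rat, mouse, dog and monkey liver microsomes. Terminal t1/2 determined.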

[3] = test system: NCI-H82; assay: Growth inhibition of human NCI-H82 cells after 72 hrs by CellTiter-Glo assay; assay type: functional; settings: NCI-H82, 72 h
[4] = test system: MCF7; assay: Growth inhibition of human MCF7 cells after 72 hrs by CellTiter-Glo assay; assay type: functional; settings: MCF7, 72 h
[5] = Terminal half life in mouse liver microsomes by LC-MS/MS analysis; assay type: ADME, microsome; settings: read-out: beta t1/2 (converted); summary of the method: as §1
[6] = test system: MGC-803; assay: Growth inhibition of human MGC803 cells after 72 hrs by CellTiter-Glo assay; assay type: functional; settings: MGC-803, 72 h
[7] = test system: HCT-116; assay: Growth inhibition of human HCT116 cells after 72 hrs by CellTiter-Glo assay; assay type: functional; settings: HCT-116, 72 h
[8] = Terminal half life in human liver microsomes by LC-MS/MS analysis; assay type: ADME, microsome; settings: read-out: beta t1/2 (converted); summary of the method: as §1
[9] = test system: MV4-11; assay: Growth inhibition of human MV4-11 cells at 1 uM after 72 hrs by CellTiter-Glo assay relative to control; assay type: functional; settings: MV4-11, 72 h, read-out: GI
[10] = Terminal half life in dog liver microsomes by LC-MS/MS analysis; assay type: ADME, Canis lupus familiaris, microsome; settings: read-out: beta t1/2 (converted); summary of the method: as §1
[11] = target: Cyclin-dependent kinase 4/cyclin D1 (Homo sapiens, UniProt P11802); assay: Inhibition of human CDK4/Cyclin D1 using RB protein as substrate preincubated for 20 mins followed by [gamma-33P]-ATP addition measure after 120 mins by filter binding method; assay type: protein-complex assay
Summary of the method: (§2)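 Compound preincubated with kinase 20 min at room temperature. Reaction started with 10 μM [γ-33P]ATP and run 120 min at 25°C. Filter-binding read-out, curve-fitted IC50; mean ± SD of three independent experiments.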

[12] = target: CDK2/Cyclin A1 (Homo sapiens, UniProt P24941); assay: Inhibition of human CDK2/Cyclin A1 using histone H1 as substrate preincubated for 20 mins followed by [gamma-33P]-ATP addition measure after 120 mins by filter binding method; assay type: protein-complex assay
Summary of the method: (§3)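 Compound preincubated with kinase 20 min at room temperature. Filter-binding read-out, curve-fitted IC50; mean ± SD of three independent experiments.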

[13] = test system: RS4-11; assay: Growth inhibition of human RS4:11 cells after 72 hrs by CellTiter-Glo assay; assay type: functional; settings: RS4-11, 72 h
[14] = target: CDK6/cyclin D1 (Homo sapiens, UniProt Q00534); assay: Inhibition of human CDK6/Cyclin D1 using RB protein as substrate preincubated for 20 mins followed by [gamma-33P]-ATP addition measure after 120 mins by filter binding method; assay type: protein-complex assay; summary of the method: as §2
[15] = target: T1, Receptor-type tyrosine-protein kinase FLT3 (Homo sapiens, UniProt P36888); assay: Inhibition of human FLT3 using EAIYAAPFAKKK as substrate preincubated for 20 mins followed by [gamma-33P]-ATP addition measure after 120 mins by filter binding method; summary of the method: as §3
T1 sequence (P36888 whole entry): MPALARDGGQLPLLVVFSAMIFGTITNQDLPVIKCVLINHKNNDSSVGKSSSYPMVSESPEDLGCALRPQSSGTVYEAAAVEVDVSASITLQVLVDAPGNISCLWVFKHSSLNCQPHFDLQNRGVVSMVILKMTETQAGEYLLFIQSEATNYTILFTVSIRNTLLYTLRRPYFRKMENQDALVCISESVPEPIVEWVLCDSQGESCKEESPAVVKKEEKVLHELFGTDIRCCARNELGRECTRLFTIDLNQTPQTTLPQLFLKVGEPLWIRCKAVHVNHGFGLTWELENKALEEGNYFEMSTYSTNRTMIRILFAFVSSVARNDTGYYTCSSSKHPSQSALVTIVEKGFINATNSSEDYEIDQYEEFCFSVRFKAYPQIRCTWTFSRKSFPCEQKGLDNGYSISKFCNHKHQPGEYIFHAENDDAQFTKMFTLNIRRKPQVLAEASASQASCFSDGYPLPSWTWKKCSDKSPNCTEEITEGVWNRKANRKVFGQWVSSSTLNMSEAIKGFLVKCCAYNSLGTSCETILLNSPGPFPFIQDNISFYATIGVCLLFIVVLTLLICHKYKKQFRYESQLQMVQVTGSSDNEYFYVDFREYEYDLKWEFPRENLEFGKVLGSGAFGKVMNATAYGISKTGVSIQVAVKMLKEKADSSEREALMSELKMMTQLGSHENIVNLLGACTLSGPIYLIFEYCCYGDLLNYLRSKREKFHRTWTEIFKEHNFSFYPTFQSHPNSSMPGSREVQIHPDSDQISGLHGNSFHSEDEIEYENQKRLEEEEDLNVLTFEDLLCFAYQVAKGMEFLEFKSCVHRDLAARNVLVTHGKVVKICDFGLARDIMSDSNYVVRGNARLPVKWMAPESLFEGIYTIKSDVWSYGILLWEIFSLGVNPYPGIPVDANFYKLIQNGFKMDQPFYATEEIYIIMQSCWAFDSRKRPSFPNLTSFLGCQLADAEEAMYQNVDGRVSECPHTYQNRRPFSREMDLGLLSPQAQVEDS

[16] = Intrinsic clearance in human liver microsomes by LC-MS/MS analysis; assay type: ADME, microsome; settings: read-out: CLH
[17] = Intrinsic clearance in cynomolgus monkey liver microsomes by LC-MS/MS analysis; assay type: ADME, Macaca fascicularis, microsome; settings: read-out: CLH
[18] = Intrinsic clearance in rat liver microsomes by LC-MS/MS analysis; assay type: ADME, microsome; settings: read-out: CLH
[19] = Terminal half life in rat liver microsomes by LC-MS/MS analysis; assay type: ADME, microsome; settings: read-out: beta t1/2 (converted); summary of the method: as §1
[20] = Intrinsic clearance in mouse liver microsomes by LC-MS/MS analysis; assay type: ADME, microsome; settings: read-out: CLH
[21] = target: CDK2/Cyclin A1 (Homo sapiens) (UniProt P24941+P78396); assay: Inhibition of human CDK2/Cyclin A1 assessed as residual activity at 0.123 uM using histone H1 as substrate preincubated for 20 mins followed by [gamma-33P]-ATP addition measure after 120 mins by filter binding method relative to control; assay type: protein-complex assay
[22] = target: Receptor-type tyrosine-protein kinase FLT3 (Homo sapiens) (UniProt P36888); assay: Inhibition of human FLT3 assessed as residual activity at 0.123 uM using EAIYAAPFAKKK as substrate preincubated for 20 mins followed by [gamma-33P]-ATP addition measure after 120 mins by filter binding method relative to control
[23] = test system: MV4-11; assay: Growth inhibition of human MV4-11 cells after 72 hrs by CellTiter-Glo assay; assay type: functional, cell-based; settings: MV4-11, 72 h
Summary of the method: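 MV4-11 cells grown in IMDM with 10% FBS, 2% L-glutamine and 1% pen/strep at 37 °C, 5% CO2. Seeded at 10000 cells/well and exposed to compound at various concentrations for 72 h. Viability read by CellTiter-Glo luminescence.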

[24] = Lipophilicity, log P of the compound; assay type: physicochemical; settings: octanol/water

Cyclin-dependent kinase 4/cyclin D1, sequence (P11802 whole entry): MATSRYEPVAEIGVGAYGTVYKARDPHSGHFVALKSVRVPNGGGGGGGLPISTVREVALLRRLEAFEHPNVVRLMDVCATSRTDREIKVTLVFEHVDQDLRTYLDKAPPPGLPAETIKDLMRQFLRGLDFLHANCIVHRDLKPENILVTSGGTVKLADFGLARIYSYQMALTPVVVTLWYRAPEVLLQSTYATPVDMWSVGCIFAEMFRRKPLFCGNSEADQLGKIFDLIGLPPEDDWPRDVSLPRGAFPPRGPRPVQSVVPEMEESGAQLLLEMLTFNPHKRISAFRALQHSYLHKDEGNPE
Cyclin-dependent kinase 4/cyclin D1, sequence (P24385 whole entry, further chain): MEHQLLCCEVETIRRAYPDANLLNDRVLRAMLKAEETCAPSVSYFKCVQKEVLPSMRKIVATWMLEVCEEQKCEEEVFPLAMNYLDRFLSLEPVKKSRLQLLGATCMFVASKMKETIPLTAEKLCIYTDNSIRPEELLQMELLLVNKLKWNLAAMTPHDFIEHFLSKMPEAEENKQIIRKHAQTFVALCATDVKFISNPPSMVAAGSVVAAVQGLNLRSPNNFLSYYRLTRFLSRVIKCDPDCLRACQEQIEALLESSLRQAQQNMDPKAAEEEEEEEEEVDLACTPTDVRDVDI
CDK6/cyclin D1, sequence (P24385 whole entry): as the sequence (P24385 whole entry, further chain) above
CDK6/cyclin D1, sequence (Q00534 whole entry): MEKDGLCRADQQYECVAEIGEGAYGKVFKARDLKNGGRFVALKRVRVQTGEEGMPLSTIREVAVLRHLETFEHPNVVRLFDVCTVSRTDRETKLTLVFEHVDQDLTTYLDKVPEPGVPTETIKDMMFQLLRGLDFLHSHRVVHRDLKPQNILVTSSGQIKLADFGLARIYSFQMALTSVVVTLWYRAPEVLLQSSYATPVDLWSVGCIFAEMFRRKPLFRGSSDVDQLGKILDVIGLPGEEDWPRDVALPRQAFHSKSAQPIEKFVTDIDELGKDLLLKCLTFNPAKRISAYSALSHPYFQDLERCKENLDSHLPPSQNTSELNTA

SMILES: O=C(Nc1ccc(CN2CCOCC2)cc1)c1n[nH]cc1Nc1ncnc2sccc12
CLint scaled [1]: 1330 mL/min/kg
half-life [2]: 10.9 min
GI50 [3]: 290 nM
GI50 [4]: 610 nM
half-life [5]: 7.2 min
GI50 [6]: 210 nM
GI50 [7]: 580 nM
half-life [8]: 8.28 min
inhibition of growth at 1 µM [9]: 98.5%
half-life [10]: 1.5 min
IC50 [11]: 2.4 nM
IC50 [12]: 3.36 nM
GI50 [13]: 170 nM
IC50 [14]: 3.88 nM
IC50 [15]: 0.623 nM
CLint scaled [16]: 165 mL/min/kg
CLint scaled [17]: 171 mL/min/kg
CLint scaled [18]: 352 mL/min/kg
half-life [19]: 7.08 min
CLint scaled [20]: 765 mL/min/kg

SMILES: CCN(CC)Cc1ccc(NC(=O)c2n[nH]cc2Nc2ncnc3[nH]ccc23)cc1
IC50 [12]: 13.6 nM
IC50 [15]: 0.13 nM

SMILES: CC(C)c1cc2c(Nc3c[nH]nc3C(=O)Nc3ccc(CN4CCN(C)CC4)cc3)ncnc2s1
IC50 [12]: 3.89 nM
IC50 [15]: 2.31 nM

SMILES: CN1CCN(Cc2ccc(NC(=O)c3n[nH]cc3Nc3ncnc4occc34)cc2)CC1
inhibition of growth at 1 µM [9]: 94.7%
IC50 [11]: 5.67 nM
IC50 [12]: 16.5 nM
IC50 [14]: 5.09 nM
IC50 [15]: 2.56 to 2.65 nM

SMILES: O=C(Nc1ccc(CNC2CC2)cc1)c1n[nH]cc1Nc1ncnc2sccc12
IC50 [12]: 2.05 nM
IC50 [15]: 1.05 nM

SMILES: Cc1sc2ncnc(Nc3c[nH]nc3C(=O)Nc3ccc(CN4CCN(C)CC4)cc3)c2c1C
IC50 [12]: 1.9 nM
IC50 [15]: 0.576 nM

SMILES: O=C(Nc1ccc(CN2CCOCC2)cc1)c1n[nH]cc1Nc1ccnc2ccccc12
inhibition of growth at 1 µM [9]: 42%
Activity [21]: 57.7%
Activity [22]: 40.8%

SMILES: Cc1sc2ncnc(Nc3c[nH]nc3C(=O)Nc3ccc(CN4CCOCC4)cc3)c2c1C
IC50 [23]: 30 nM
IC50 [12]: 7.34 nM
IC50 [15]: 3.52 nM

SMILES: CCc1cc2c(Nc3c[nH]nc3C(=O)Nc3ccc(CN4CCOCC4)cc3)ncnc2s1
IC50 [23]: 34 nM
IC50 [12]: 3.3 nM
IC50 [15]: 1.56 nM

SMILES: CN1CCN(Cc2ccc(NC(=O)c3n[nH]cc3Nc3ccnc4ccccc34)cc2)CC1
inhibition of growth at 1 µM [9]: 98.8%
Activity [21]: 26.5%
Activity [22]: 27.7%

SMILES: CCc1cc2c(Nc3c[nH]nc3C(=O)Nc3ccc(CN4CCN(C)CC4)cc3)ncnc2s1
IC50 [12]: 1.87 nM
IC50 [15]: 0.101 nM

Continued, in another order:

IC50 [15]: 0.384 nM
SMILES: Cc1cc2c(Nc3c[nH]nc3C(=O)Nc3ccc(CN4CCN(C)CC4)cc3)ncnc2s1

IC50 [12]: 3.03 nM
IC50 [15]: 0.32 nM
SMILES: CN1CCCN(Cc2ccc(NC(=O)c3n[nH]cc3Nc3ncnc4sccc34)cc2)CC1

IC50 [23]: 23 nM
IC50 [11]: 3.1 nM
IC50 [12]: 9.32 nM
IC50 [14]: 4.11 nM
IC50 [15]: 0.47 nM
SMILES: CN1CCN(Cc2ccc(NC(=O)c3n[nH]cc3Nc3ncnc4ccsc34)cc2)CC1

IC50 [12]: 24.1 nM
IC50 [15]: 16.9 nM
SMILES: O=C(Nc1ccc(CN2CCOCC2)cc1)c1n[nH]cc1Nc1ccnc2ccc(Br)cc12
inhibition of growth at 1 µM [9]: 93.7%

logP [24]: 2.65
IC50 [23]: 19 nM
IC50 [12]: 2.08 nM
IC50 [15]: 0.34 nM
SMILES: O=C(Nc1ccc(CN2CCNCC2)cc1)c1n[nH]cc1Nc1ncnc2sccc12

Activity [21]: 60.5%
Activity [22]: 24.5%
SMILES: CN1CCN(Cc2ccc(NC(=O)c3n[nH]cc3Nc3nccc4ccccc34)cc2)CC1

IC50 [23]: 15 nM
IC50 [12]: 9.85 nM
IC50 [15]: 7.63 nM
SMILES: CC(C)c1cc2c(Nc3c[nH]nc3C(=O)Nc3ccc(CN4CCOCC4)cc3)ncnc2s1
